Data from ChEMBL document CHEMBL1629474, “Massive screening yields novel and selective Trypanosoma cruzi triosephosphate isomerase dimer-interface-irreversible inhibitors with anti-trypanosomal activity” (Eur J Med Chem, 2010).
The source made the active and inactive calls. The rule behind the calls is not given here.

Tests used:
[1] = target: Triosephosphate isomerase, glycosomal (Trypanosoma cruzi) (UniProt P52270); test: Inhibition of Trypanosoma cruzi triosephosphate isomerase at 400 uM after 2 hrs
Triosephosphate isomerase, glycosomal (Trypanosoma cruzi), sequence (P52270 whole entry): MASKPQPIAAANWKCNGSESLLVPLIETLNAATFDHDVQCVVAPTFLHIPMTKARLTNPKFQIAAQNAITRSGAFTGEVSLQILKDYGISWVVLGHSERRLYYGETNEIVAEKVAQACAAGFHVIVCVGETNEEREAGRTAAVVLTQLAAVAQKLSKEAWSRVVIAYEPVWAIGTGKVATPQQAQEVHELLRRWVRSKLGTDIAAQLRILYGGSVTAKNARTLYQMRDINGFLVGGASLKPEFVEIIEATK
Method in brief: (§1)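 Recombinant E. coli-expressed enzyme, dialyzed into 100 mM triethanolamine/10 mM EDTA pH 7.4, was incubated with compound (DMSO stock) in 100 mM triethanolamine, 10 mM EDTA, pH 7.4, 10% DMSO at 36 °C for 2 h. An aliquot was then assayed for activity (glyceraldehyde 3-phosphate to dihydroxyacetone phosphate, α-glycerol phosphate dehydrogenase-coupled) with 5 ng enzyme. Irreversible inhibition was scored as loss of activity; means of two experiments.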

[2] = target: Triosephosphate isomerase, glycosomal (Trypanosoma cruzi) (UniProt P52270); test: Inhibition of Trypanosoma cruzi triosephosphate isomerase at 100 uM after 2 hrs; method in brief: as §1
[3] = Selectivity for Trypanosoma cruzi triosephosphate isomerase over human triosephosphate isomerase
[4] = tested on: Trypanosoma cruzi; test: Antiparasitic activity against Trypanosoma cruzi T2 epimastigotes assessed as growth inhibition; assay type: functional; conditions: read-out: ID50 (the source's name)
Method in brief: (§2)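 Epimastigotes were cultured at 28 °C in BHI-tryptose plus 5% fetal calf serum and seeded at 2×10^6/mL with increasing compound concentrations (from DMSO stock; final DMSO ≤1%). Growth was followed as A590 against untreated controls. ID50 was the concentration halving absorbance relative to controls. Means of two experiments.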

[5] = tested on: Trypanosoma cruzi; test: Antiparasitic activity against Trypanosoma cruzi T2 epimastigotes assessed as growth inhibition at 25 uM after 5 days; assay type: functional; conditions: for inhibition of growth at 25 µM: T2, 120 h, read-out: GI
Method in brief: (§3)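 Late-log epimastigotes were grown axenically at 28 °C in BHI-tryptose with 5% fetal calf serum and seeded at 2×10^6/mL in medium containing compound (DMSO stock; final DMSO ≤1%, 1% DMSO control). Growth was read as A590 at day 0 and day 5. Inhibition = {1 − [(Ap − A0p)/(Ac − A0c)]} × 100. Means of two experiments.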

[6] = target: Triosephosphate isomerase (Homo sapiens) (UniProt P60174); test: Inhibition of human triosephosphate isomerase at 100 uM after 2 hrs; method in brief: as §1
Triosephosphate isomerase (Homo sapiens), sequence (P60174 whole entry): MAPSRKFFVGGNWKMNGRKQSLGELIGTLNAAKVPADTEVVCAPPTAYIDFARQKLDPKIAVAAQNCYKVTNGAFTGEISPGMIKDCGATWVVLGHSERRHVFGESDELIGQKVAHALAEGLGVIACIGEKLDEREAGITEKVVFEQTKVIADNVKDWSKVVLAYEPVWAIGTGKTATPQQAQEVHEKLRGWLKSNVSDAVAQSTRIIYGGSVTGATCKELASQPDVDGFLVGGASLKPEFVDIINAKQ

[7] = tested on: Trypanosoma cruzi; test: Antiparasitic activity against Trypanosoma cruzi CLB epimastigotes assessed as growth inhibition; assay type: functional; conditions: read-out: ID50 (the source's name); method in brief: as §2
[8] = tested on: Trypanosoma cruzi; test: Antiparasitic activity against Trypanosoma cruzi CLB epimastigotes assessed as growth inhibition at 25 uM after 5 days; assay type: functional; conditions: 120 h, read-out: GI; method in brief: as §3
[9] = target: Triosephosphate isomerase, glycosomal (Trypanosoma cruzi, UniProt P52270); test: Inhibition of Trypanosoma cruzi triosephosphate isomerase after 2 hrs; method in brief: as §1
Triosephosphate isomerase, glycosomal, sequence (P52270 whole entry): as the sequence (P52270 whole entry) above

[10] = tested on: Trypanosoma cruzi; test: Antiparasitic activity against Trypanosoma cruzi Y epimastigotes assessed as growth inhibition; assay type: functional; conditions: read-out: ID50 (the source's name); method in brief: as §2
[11] = tested on: Trypanosoma cruzi; test: Antiparasitic activity against Trypanosoma cruzi Y epimastigotes assessed as growth inhibition at 25 uM after 5 days; assay type: functional; conditions: 120 h, read-out: GI; method in brief: as §3

## C/C(=C\c1cccs1)[N+](=O)[O-]
[1]
  inhibition: 95%
[2]
  inhibition: 53%
[3]
  Ratio: > 4
[4]
  IC50: > 25 µM
[5]
  inhibition of growth at 25 µM: 14.6%

## [O-][n+]1c2ccc(O)cc2[n+]([O-])c2cc(Cl)c(Cl)cc21
[6]
  inhibition: 0%
[7]
  IC50: 2 µM
[1]
  inhibition: 84%
[2]
  inhibition: 73%
[3]
  Ratio: > 4
[4]
  IC50: 2.9 µM
[8]
  inhibition of growth at 25 µM: 100%
[9]
  IC50: 26 µM
[10]
  IC50: 5.5 µM
[5]
  inhibition of growth at 25 µM: 100%
[11]
  inhibition of growth at 25 µM: 100%

## Cc1ccc(-c2nsc(=O)[nH]2)cc1
[6]
  inhibition: 59%
[1]
  inhibition: 95%
[2]
  inhibition: 98%
[4]
  IC50: > 25 µM
[9]
  IC50: 3.5 µM
[5]
  inhibition of growth at 25 µM: 0%

## Cc1c(/C=N/NC(N)=S)no[n+]1[O-]
[1]
  inhibition: 87%
[2]
  inhibition: 56%
[3]
  Ratio: > 4
[4]
  IC50: > 25 µM
[5]
  inhibition of growth at 25 µM: 24.7%

## NC1=NS(=O)(=O)N=C(N)C1=Cc1ccc([N+](=O)[O-])o1
[1]
  inhibition: 100%
[2]
  inhibition: 99%
[3]
  Ratio: > 4
[4]
  IC50: 50 µM
[9]
  IC50: 20 µM
[5]
  inhibition of growth at 25 µM: 22.2%

## O/N=C1C=CC(/C=C/c2ccccc2)=CC/1=N/O
[7]
  IC50: 4.7 µM
[1]
  inhibition: 77%
[2]
  inhibition: 8%
[3]
  Ratio: > 4
[8]
  inhibition of growth at 25 µM: 100%
[5]
  Activity: Active

## c1ccc(-c2nsc(-c3ccccc3)n2)cc1
[1]
  inhibition: 74%
[2]
  inhibition: 45%
[3]
  Ratio: > 4
[4]
  IC50: 25 µM
[5]
  inhibition of growth at 25 µM: 50%

## CCOC(=O)c1nc(-c2ccccc2)ns1
[1]
  inhibition: 87%
[2]
  inhibition: 69%
[3]
  Ratio: > 4
[4]
  IC50: > 25 µM
[5]
  inhibition of growth at 25 µM: 25%

## Cc1ccc(-c2nsc(S(=O)(=O)c3ccc(C)cc3)n2)cc1
[1]
  inhibition: 78%
[2]
  inhibition: 57%
[3]
  Ratio: > 4
[4]
  IC50: 5 µM
[5]
  inhibition of growth at 25 µM: 100%

## O=C1C(=Cc2ccc([N+](=O)[O-])o2)C(=O)N(Cc2ccccc2)S(=O)(=O)N1Cc1ccccc1
[6]
  inhibition: 0%
[1]
  inhibition: 82%
[2]
  inhibition: 82%
[3]
  Ratio: > 4
[4]
  IC50: 50 µM
[9]
  IC50: 13 µM
[5]
  inhibition of growth at 25 µM: 20.8%

## O=c1oc(-c2ccccc2)ns1
[6]
  inhibition: 0%
[1]
  inhibition: 96%
[2]
  inhibition: 81%
[3]
  Ratio: > 4
[4]
  IC50: 22 µM
[9]
  IC50: 10 µM
[5]
  inhibition of growth at 25 µM: 59%

## [O-][n+]1onc(-c2ccccc2)c1CNc1cccc2ccccc12
[1]
  inhibition: 72%
[2]
  inhibition: 45%
[3]
  Ratio: > 4
[4]
  IC50: > 25 µM
[5]
  inhibition of growth at 25 µM: 24.7%

## CC1=CC(=N/O)/C(=N\O)C=C1
[1]
  inhibition: 85%
[2]
  inhibition: 49%
[3]
  Ratio: > 4
[4]
  IC50: 25 µM
[5]
  inhibition of growth at 25 µM: 50%

## O/N=C1/C=CC(C=Cc2ccc(Cl)cc2)=C/C1=N/O
[7]
  IC50: 5 µM
[1]
  inhibition: 73%
[2]
  inhibition: 25%
[3]
  Ratio: > 4
[8]
  inhibition of growth at 25 µM: 100%
[5]
  Activity: Active

## C/C(=C\c1ccc2c(c1)OCO2)[N+](=O)[O-]
[1]
  inhibition: 74%
[2]
  inhibition: 55%
[3]
  Ratio: > 4
[4]
  IC50: 5.1 µM
[5]
  inhibition of growth at 25 µM: 100%

## O=C(Cn1ccnc1[N+](=O)[O-])NCc1ccccc1 [BENZNIDAZOLE]
[1]
  inhibition: 18%
[3]
  Ratio: > 4
[4]
  IC50: 7.4 µM
[5]
  Activity: Active

## O=c1cc(-c2ccccc2)oc2ccccc12 [FLAVONE]
[1]
  inhibition: 83%
[2]
  inhibition: 52%
[3]
  Ratio: > 4
[4]
  IC50: > 25 µM
[5]
  inhibition of growth at 25 µM: 19.1%
